Reference: ChEMBL document CHEMBL4680124, “2-Styryl-4-aminoquinazoline derivatives as potent DNA-cleavage, p53-activation and in vivo effective anticancer agents” (Eur J Med Chem, 2020)
pIC50: −log10 of the molar value. The source made the active and inactive calls. No cut-off for these calls is given here.

How the values were obtained:
MGC-803 [1] = test: Induction of apoptosis in human MGC-803 cells assessed as necrotic cells at 0.5 uM measured after 24 hrs by Annexin-V/propidium iodide staining-based flow cytometric analysis (Rvb =6.05%)
A549 = test: Cytotoxicity against human A549 cells expressing wild type p53 assessed as reduction in cell viability preincubated for 48 hrs and measured after 4 hrs by MTT assay; type: functional, cell-based
MGC-803 [2] = test: Antitumor activity against human MGC-803 cells xenografted in BALB/C nude mouse assessed as tumor growth inhibition at 10 mg/kg, ip administered every 2 days and measured 3 times per week for 16 days; type: functional; parameters: scale not given: the % may be the effect or the level left; conditions: time 16 day
Outline: (§1)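 Male BALB/c nude mice, 6 weeks old, given 5×10^6 MGC-803 cells s.c. in the flank. When tumors reached about 80 mm3, mice were randomized (n = 6/group) and dosed i.p. every 2 days. Vehicle was 5% DMSO in saline. Drug solutions were 1.0 or 2.0 mg/mL (DMSO/saline). Tumor length and width plus body weight were measured three times weekly; volume = lw²/2. Mean ± SD.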

MGC-803 [3] = test: Induction of apoptosis in human MGC-803 cells assessed as late apoptotic cells at 1 uM measured after 24 hrs by Annexin-V/propidium iodide staining-based flow cytometric analysis (Rvb =0.93%)
[4] = Induction of mitochondria membrane potential loss in human MGC-803 cells assessed as increase in green fluorescence at 0.5 uM incubated 24 hrs by JC-1 probe based flow cytometry analysis (reference value: 4.67%); type: functional
MGC-803 [5] = test: Induction of apoptosis in human MGC-803 cells assessed as activation of caspase 3 at 2.5 uM incubated for 24 hrs by flow cytometric analysis (reference value: 1.47%); type: functional
DU-145 = test: Cytotoxicity against human DU145 cells expressing mutant type p53 assessed as reduction in cell viability preincubated for 48 hrs and measured after 4 hrs by MTT assay; type: functional, cell-based
Outline: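 MTT assay. Cells grown in DMEM (T24, MGC-803, A549, HL-7702), RPMI-1640 (DU145) or DMEM-F12 (PC-3), each with 10% FBS. Exposed to 1.25–20 µM in medium with 1% DMSO for 48 h, then MTT for 4 h. Formazan dissolved in DMSO and read at 570 nm. Five wells per concentration; means ± SD of independent repeats.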

MGC-803 [6] = test: Induction of apoptosis in human MGC-803 cells assessed as increase in nuclear chromatin condensation at 0.5 to 2.5 uM incubated for 24 hrs by Hoechst 33258 staining based analysis; type: functional, cell-based; conditions: dose 0.5-2.5 µM
Outline: (§2)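 Cells in six-well plates were treated for the indicated time, then fixed 10 min in 4% paraformaldehyde and washed twice in PBS. Nuclei were stained 5 min with Hoechst 33258, washed twice in PBS and examined by fluorescence microscopy.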

T-24 = test: Cytotoxicity against human T-24 cells […] assessed as reduction in cell viability preincubated for 48 hrs and measured after 4 hrs by MTT assay; type: functional, cell-based
MGC-803 [7] = test: Induction of ROS generation in human MGC-803 cells assessed as intracellular ROS level at 0 to 2.5 uM after 24 hrs by DCFH-DA staining-based flow cytometric analysis; type: functional, cell-based; conditions: dose 0-2.5 µM
Outline: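 MGC-803 cells treated at 0.5, 1.0 or 2.5 µM for 24 h, harvested, washed in cold PBS and loaded with DCFH-DA at 37 °C for 30 min in the dark. Washed three times in PBS; fluorescence read by flow cytometry. Representative of three experiments.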

MGC-803 [8] = test: Induction of apoptosis in human MGC-803 cells assessed as increase in Bax expression at 0.5 to 2.5 uM measured after 24 hrs by Western blot analysis; type: functional, cell-based; conditions: dose 0.5-2.5 µM
Outline: (§3)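 MGC-803 cells (2×10^6) plated overnight, then treated for 24 h at 0.5, 1.0 or 2.5 µM (test agent) or 5.0 µM (comparator). Whole-cell lysates separated by SDS-PAGE, transferred to PVDF and probed with primary antibodies. AP-linked anti-rabbit IgG, ECL detection, β-actin loading control. Representative of three experiments.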

MGC-803 [9] = test: Induction of apoptosis in human MGC-803 cells assessed as increase in CDK4 protein expression upto 2.5 uM incubated for 24 hrs by Western blot analysis; type: functional, cell-based; conditions: dose microM <=2.5, time 24.0 hrs
Outline: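 MGC-803 cells (2×10^6) cultured overnight, then exposed 24 h to 0.5, 1.0 or 2.5 μM, or 5.0 μM for the reference agent. Lysates were resolved by SDS-PAGE, transferred to PVDF and probed with primary antibodies. Detection used AP-linked anti-rabbit IgG and ECL. β-actin served as loading control.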

MGC-803 [10] = test: Cell cycle arrest in human MGC-803 cells assessed as accumulation at G2/M phase at 0.25 uM after 48 hrs by propidium iodide staining-based flow cytometric analysis (reference value: 7.94%); type: functional
MGC-803 [11] = test: Induction of apoptosis in human MGC-803 cells assessed as cell shrinkage at 0.5 to 2.5 uM incubated for 24 hrs by Hoechst 33258 staining based analysis; type: functional; conditions: dose 0.5-2.5 µM
Outline: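 MGC-803 cells treated in six-well plates, fixed in 4% paraformaldehyde for 10 min, washed, stained with Hoechst 33258 for 5 min, and examined for nuclear morphology by fluorescence microscopy.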

MGC-803 [12] = test: Cell cycle arrest in human MGC-803 cells assessed as accumulation at G2/M phase at 0.125 uM after 48 hrs by propidium iodide staining-based flow cytometric analysis (reference value: 7.94%); type: functional
MGC-803 [13] = test: Induction of apoptosis in human MGC-803 cells assessed as increase in Bak expression at 0.5 to 2.5 uM measured after 24 hrs by Western blot analysis; conditions: dose 0.5-2.5 µM
MGC-803 [14] = test: Antitumor activity against human MGC-803cells xenografted in BALB/C nude mouse assessed as reduction in tumor volume at 20 mg/kg, ip administered every 2 days and measured 3 times per week; type: functional, organism-based; conditions: time 2.0 day
Outline: as §1

MGC-803 [15] = test: Induction of DNA damage in human MGC-803 cells assessed as increase in gamma H2AX at 2.5 uM measured after 24 hrs by Western blot analysis; type: functional, cell-based
Outline: as §3

[16] = Induction of mitochondria membrane potential loss in human MGC-803 cells assessed as increase in green fluorescence at 2.5 uM incubated 24 hrs by JC-1 probe based flow cytometry analysis (reference value: 4.67%); type: functional
Calf thymus DNA = test: Binding affinity to calf thymus DNA assessed as quenching in emission band measured at 0.5:1 to 5:1 compound to EB ratio by ethidium bromide competitive displacement assay; conditions: Bos taurus
Outline: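 Competitive displacement using EB (10 µM) with ct-DNA (20 µM) in Tris-HCl, pH 7.4, 25 °C. Compound added stepwise from 10 to 100 µM; 5 min equilibration after each addition, then fluorescence emission recorded (slits 5 nm). Quenching constant from the Stern–Volmer equation.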

MGC-803 [17] = test: Induction of apoptosis in human MGC-803 cells assessed as necrotic cells at 1 uM measured after 24 hrs by Annexin-V/propidium iodide staining-based flow cytometric analysis (Rvb =6.05%)
MGC-803 [18] = test: Induction of apoptosis in human MGC-803 cells assessed as nuclear fragmentation incubated at 0.5 to 2.5 uM for 24 hrs by Hoechst 33258 staining based analysis; type: functional, cell-based; conditions: dose 0.5-2.5 µM
Outline: as §2

## NCCCCNc1nc(/C=C/c2ccc([N+](=O)[O-])cc2)nc2ccccc12
MGC-803 [1]
  Activity: 8.13%
A549
  pIC50: 5.26
MGC-803 [2]
  Activity: 35.9%
MGC-803 [3]
  Activity: 16%
[4]
  Activity: 8.91%
MGC-803 [5]
  Activity: 22.98%
DU-145
  pIC50: 5.38
MGC-803 [6]
  Activity: Active
T-24
  pIC50: 5.75
MGC-803 [7]
  Activity: Active
MGC-803 [8]
  Activity: Active
MGC-803 [9]
  Activity: Active
MGC-803 [10]
  Activity: 55.43%
MGC-803 [11]
  Activity: Active
MGC-803 [12]
  Activity: 18.16%
MGC-803 [13]
  Activity: inactive
MGC-803 [14]
  Activity: Active
MGC-803 [15]
  Activity: Active
[16]
  Activity: 22.6%
Calf thymus DNA
  Activity: Active
MGC-803 [17]
  Activity: 2.21%
MGC-803 [18]
  Activity: Active
